Experimental data gathered from unrelated publications.
Compare with care: the assays were run in different laboratories.
rep methyltransferase: Replicase polyprotein 1ab, methyltransferase (rep, Severe acute respiratory syndrome coronavirus 2, UniProt P0DTD1)
rep main protease: Replicase polyprotein 1ab, main protease (rep, Severe acute respiratory syndrome coronavirus 2, UniProt P0DTD1)

| Compound | target | test | setting | quantity | value |
| --- | --- | --- | --- | --- | --- |
| O=C(N1CCC2(CC1)C[C@H](CN1CCCCS1(=O)=O)CCO2)C1(c2ccccc2)CCCC1 | Replicase polyprotein 1ab, helicase (rep, Severe acute respiratory syndrome coronavirus 2, UniProt P0DTD1) | ATPase activity, inhibitor | – | IC50 | > 100 µM |
| CCC(Sc1nnc2c(n1)[nH]c1ccccc12)C(=O)N1c2ccccc2Sc2ccccc21 (stereo not shown) | rep methyltransferase | enzyme activity, inhibitor | – | IC50 | > 100 µM |
| Cc1c(O)cccc1C(=O)N[C@@H](CSc1ccccc1)[C@H](O)CN1C[C@H]2CCCC[C@H]2C[C@H]1C(=O)NC(C)(C)C | rep main protease | enzyme activity, inhibitor | – | IC50 | 28.8 µM |
| CCC1CC(c2ccc(C(=O)O)cc2)=NN1c1ccc(C#N)c(Cl)c1 (stereo not shown) | rep methyltransferase | enzyme activity, inhibitor | – | IC50 | 0.42 µM |
| O=C(O[C@@H]1Cc2c(O)cc(O)cc2O[C@@H]1c1ccc(O)c(O)c1)c1cc(O)c(O)c(O)c1 | rep main protease | enzyme activity, inhibitor | with preincubation | IC50 | < 10 µM |
| CC1(C)O[C@@H]2C[C@H]3[C@@H]4C[C@H](F)C5=CC(=O)C=C[C@]5(C)[C@@]4(F)[C@@H](O)C[C@]3(C)[C@]2(C(=O)CO)O1 | rep main protease | enzyme activity, inhibitor | – | IC50 | 69.1 µM |
| COc1ccc(OC)c(C(O)C(C)N)c1 (stereo not shown) | Alpha-1A adrenergic receptor (ADRA1A, Homo sapiens, UniProt P35348) | protein level, degrader, western blot | – | DC50 | 17.4 µM |
| N#Cc1ccc(N2CCC(c3ccc(C(=O)O)cc3)=N2)cc1Cl | rep methyltransferase | enzyme activity, inhibitor | – | IC50 | 53.1 µM |
| C[C@@H]1CCO[C@H]2Cn3cc(C(=O)NCc4ccc(F)cc4F)c(=O)c(O)c3C(=O)N12 | rep main protease | enzyme activity, inhibitor | – | IC50 | 49.4 µM |
| O=C(O)c1cc(O)c(O)c(O)c1 | rep main protease | enzyme activity, inhibitor | with preincubation | IC50 | < 10 µM |
